Source: ChEMBL document CHEMBL5303300, “EUbOPEN Chemogenomics Library - Multiplex” (2023)
“And” between values parts separate entries of the source, which are not always exact repeats. Equal values may be shown once.

Key:
Type in all cases: toxicity, cell-based
Fibroblast = assay: Multiplex assay against human fibroblast; conditions: number of replicates 2
Outline: (§1)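 Values for tubulin, mitochondrial-mass and membrane-permeability phenotypes are per cents of cells with healthy nuclei. These cells were identified by CellPathfinder machine-learning gating of live cells that had been stained at seeding with Hoechst33342, BioTracker Green Microtubule Cytoskeleton Dye, MitoTracker Red and Annexin V Alexa Fluor 680 and imaged on a CQ1 microscope at 37°C and 5% CO2 after compound addition. The gating first set Hoechst high-intensity objects apart from normal cells, then split normal cells into healthy, pyknosed or fragmented nuclei, and pyknosed cells into mitotic or apoptotic.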

HEK-293T = assay: Multiplex assay against HEK293T; conditions: human, number of replicates 2; outline: as §1
U2OS = assay: Multiplex assay against U2OS; conditions: human, number of replicates 2; outline: as §1
[1] = 12 h, 0 µM, compound concentration 0 uM
[2] = 12 h, 1 µM, compound concentration 1 uM
[3] = 24 h, 0 µM, compound concentration 0 uM
[4] = 24 h, 1 µM, compound concentration 1 uM
[5] = 48 h, 0 µM, compound concentration 0 uM
[6] = 48 h, 1 µM, compound concentration 1 uM

COc1cc(C(N)=O)ccc1Nc1ncc2c(n1)N(CCC(C)C)[C@H](C)C(=O)N2C
Population Apoptotic (%) (Fibroblast; [1]): 87% and 56% | Population Fragmented Nuclei (%) (Fibroblast; [1]): 48% and 61% | Population Healthy Nuclei (%) (Fibroblast; [1]): 41% and 32% | Population Hoechst High Intensity Objects (%) (Fibroblast; [1]): 0% | Population Mitochondria Different-Phenotype (%) (Fibroblast; [1]): 0% and 3% | Population Normal (%) (Fibroblast; [1]): 100% | Population Pyknosed Nuclei (%) (Fibroblast; [1]): 9% and 5% | Population Tubulin-Different-Phenotype (%) (Fibroblast; [1]): 79% and 61% | Total Cell Count (Fibroblast; [1]): 166 and 267 | Population Apoptotic (%) (Fibroblast; [2]): 56% and 34% | Population Fragmented Nuclei (%) (Fibroblast; [2]): 17% and 20% | Population Healthy Nuclei (%) (Fibroblast; [2]): 57% and 64% | Population Hoechst High Intensity Objects (%) (Fibroblast; [2]): 0% | Population Membrane Permeable-Phenotype (%) (Fibroblast; [2]): 7% and 15% | Population Mitochondria Different-Phenotype (%) (Fibroblast; [2]): 0% and 2% | Population Mitotic Cells (%) (Fibroblast; [2]): 43% and 65% | Population Normal (%) (Fibroblast; [2]): 99% and 100% | Population Pyknosed Nuclei (%) (Fibroblast; [2]): 25% and 15% | Population Tubulin-Different-Phenotype (%) (Fibroblast; [2]): 22% and 28% | Total Cell Count (Fibroblast; [2]): 148 and 165 | Population Apoptotic (%) (Fibroblast; [3]): 80% and 69% | Population Fragmented Nuclei (%) (Fibroblast; [3]): 54% and 72% | Population Healthy Nuclei (%) (Fibroblast; [3]): 29% and 21% | Population Hoechst High Intensity Objects (%) (Fibroblast; [3]): 0% | Population Membrane Permeable-Phenotype (%) (Fibroblast; [3]): 17% and 9% | Population Mitochondria Different-Phenotype (%) (Fibroblast; [3]): 4% and 7% | Population Mitotic Cells (%) (Fibroblast; [3]): 19% and 30% | Population Normal (%) (Fibroblast; [3]): 100% | Population Tubulin-Different-Phenotype (%) (Fibroblast; [3]): 78% and 65% | Total Cell Count (Fibroblast; [3]): 162 and 237 | Population Apoptotic (%) (Fibroblast; [4]): 54% and 61% | Population Fragmented Nuclei (%) (Fibroblast; [4]): 13% and 27% | Population Healthy Nuclei (%) (Fibroblast; [4]): 65% and 56% | Population Hoechst High Intensity Objects (%) (Fibroblast; [4]): 0% | Population Membrane Permeable-Phenotype (%) (Fibroblast; [4]): 10% and 5% | Population Mitochondria Different-Phenotype (%) (Fibroblast; [4]): 0% | Population Mitotic Cells (%) (Fibroblast; [4]): 45% and 38% | Population Normal (%) (Fibroblast; [4]): 100% | Population Pyknosed Nuclei (%) (Fibroblast; [4]): 20% and 15% | Population Tubulin-Different-Phenotype (%) (Fibroblast; [4]): 10% and 14% | Total Cell Count (Fibroblast; [4]): 152 and 166 | Population Apoptotic (%) (Fibroblast; [5]): 82% and 80% | Population Fragmented Nuclei (%) (Fibroblast; [5]): 64% and 84% | Population Healthy Nuclei (%) (Fibroblast; [5]): 21% and 9% | Population Hoechst High Intensity Objects (%) (Fibroblast; [5]): 0% | Population Membrane Permeable-Phenotype (%) (Fibroblast; [5]): 18% and 8% | Population Mitochondria Different-Phenotype (%) (Fibroblast; [5]): 0% and 8% | Population Mitotic Cells (%) (Fibroblast; [5]): 17% and 20% | Population Normal (%) (Fibroblast; [5]): 100% | Population Pyknosed Nuclei (%) (Fibroblast; [5]): 13% and 6% | Population Tubulin-Different-Phenotype (%) (Fibroblast; [5]): 64% and 56% | Total Cell Count (Fibroblast; [5]): 171 and 241 | Population Apoptotic (%) (Fibroblast; [6]): 68% and 46% | Population Fragmented Nuclei (%) (Fibroblast; [6]): 18% and 25% | Population Healthy Nuclei (%) (Fibroblast; [6]): 66% | Population Hoechst High Intensity Objects (%) (Fibroblast; [6]): 0% | Population Membrane Permeable-Phenotype (%) (Fibroblast; [6]): 9% and 11% | Population Mitochondria Different-Phenotype (%) (Fibroblast; [6]): 0% | Population Mitotic Cells (%) (Fibroblast; [6]): 32% and 53% | Population Normal (%) (Fibroblast; [6]): 100% | Population Pyknosed Nuclei (%) (Fibroblast; [6]): 15% and 8% | Population Tubulin-Different-Phenotype (%) (Fibroblast; [6]): 8% and 10% | Total Cell Count (Fibroblast; [6]): 161 and 162 | Population Apoptotic (%) (HEK-293T; [1]): 47% and 52% | Population Fragmented Nuclei (%) (HEK-293T; [1]): 3% and 2% | Population Healthy Nuclei (%) (HEK-293T; [1]): 86% and 88% | Population Hoechst High Intensity Objects (%) (HEK-293T; [1]): 2% | Population Membrane Permeable-Phenotype (%) (HEK-293T; [1]): 4% and 10% | Population Mitochondria Different-Phenotype (%) (HEK-293T; [1]): 31% and 35% | Population Mitotic Cells (%) (HEK-293T; [1]): 52% and 47% | Population Normal (%) (HEK-293T; [1]): 97% | Population Pyknosed Nuclei (%) (HEK-293T; [1]): 10% and 9% | Population Tubulin-Different-Phenotype (%) (HEK-293T; [1]): 82% and 95% | Total Cell Count (HEK-293T; [1]): 540 and 476 | Population Apoptotic (%) (HEK-293T; [2]): 62% and 60% | Population Fragmented Nuclei (%) (HEK-293T; [2]): 1% and 4% | Population Healthy Nuclei (%) (HEK-293T; [2]): 73% and 75% | Population Hoechst High Intensity Objects (%) (HEK-293T; [2]): 8% and 7% | Population Membrane Permeable-Phenotype (%) (HEK-293T; [2]): 2% | Population Mitochondria Different-Phenotype (%) (HEK-293T; [2]): 38% and 28% | Population Mitotic Cells (%) (HEK-293T; [2]): 37% and 39% | Population Normal (%) (HEK-293T; [2]): 91% and 92% | Population Pyknosed Nuclei (%) (HEK-293T; [2]): 24% and 20% | Population Tubulin-Different-Phenotype (%) (HEK-293T; [2]): 64% and 58% | Total Cell Count (HEK-293T; [2]): 432 and 456 | Population Apoptotic (%) (HEK-293T; [3]): 67% and 50% | Population Fragmented Nuclei (%) (HEK-293T; [3]): 4% and 5% | Population Healthy Nuclei (%) (HEK-293T; [3]): 88% | Population Hoechst High Intensity Objects (%) (HEK-293T; [3]): 3% and 2% | Population Membrane Permeable-Phenotype (%) (HEK-293T; [3]): 1% and 2% | Population Mitochondria Different-Phenotype (%) (HEK-293T; [3]): 44% and 59% | Population Mitotic Cells (%) (HEK-293T; [3]): 32% and 50% | Population Normal (%) (HEK-293T; [3]): 96% and 97% | Population Pyknosed Nuclei (%) (HEK-293T; [3]): 6% | Population Tubulin-Different-Phenotype (%) (HEK-293T; [3]): 81% and 96% | Total Cell Count (HEK-293T; [3]): 464 and 423 | Population Apoptotic (%) (HEK-293T; [4]): 75% and 68% | Population Fragmented Nuclei (%) (HEK-293T; [4]): 5% | Population Healthy Nuclei (%) (HEK-293T; [4]): 69% and 76% | Population Hoechst High Intensity Objects (%) (HEK-293T; [4]): 8% and 6% | Population Membrane Permeable-Phenotype (%) (HEK-293T; [4]): 1% | Population Mitochondria Different-Phenotype (%) (HEK-293T; [4]): 34% and 32% | Population Mitotic Cells (%) (HEK-293T; [4]): 24% and 31% | Population Normal (%) (HEK-293T; [4]): 91% and 93% | Population Pyknosed Nuclei (%) (HEK-293T; [4]): 25% and 18% | Population Tubulin-Different-Phenotype (%) (HEK-293T; [4]): 38% and 35% | Total Cell Count (HEK-293T; [4]): 461 and 420 | Population Apoptotic (%) (HEK-293T; [5]): 72% and 75% | Population Fragmented Nuclei (%) (HEK-293T; [5]): 16% and 11% | Population Healthy Nuclei (%) (HEK-293T; [5]): 78% and 80% | Population Hoechst High Intensity Objects (%) (HEK-293T; [5]): 3% | Population Membrane Permeable-Phenotype (%) (HEK-293T; [5]): 1% and 3% | Population Mitochondria Different-Phenotype (%) (HEK-293T; [5]): 39% and 55% | Population Mitotic Cells (%) (HEK-293T; [5]): 28% and 24% | Population Normal (%) (HEK-293T; [5]): 96% | Population Pyknosed Nuclei (%) (HEK-293T; [5]): 5% and 7% | Population Tubulin-Different-Phenotype (%) (HEK-293T; [5]): 63% and 89% | Total Cell Count (HEK-293T; [5]): 505 and 420 | Population Apoptotic (%) (HEK-293T; [6]): 72% and 73% | Population Fragmented Nuclei (%) (HEK-293T; [6]): 8% and 11% | Population Healthy Nuclei (%) (HEK-293T; [6]): 72% and 76% | Population Hoechst High Intensity Objects (%) (HEK-293T; [6]): 5% and 4% | Population Membrane Permeable-Phenotype (%) (HEK-293T; [6]): 1% | Population Mitochondria Different-Phenotype (%) (HEK-293T; [6]): 14% and 17% | Population Mitotic Cells (%) (HEK-293T; [6]): 27% and 26% | Population Normal (%) (HEK-293T; [6]): 94% and 95% | Population Pyknosed Nuclei (%) (HEK-293T; [6]): 19% and 12% | Population Tubulin-Different-Phenotype (%) (HEK-293T; [6]): 24% and 20% | Total Cell Count (HEK-293T; [6]): 520 and 517 | Population Apoptotic (%) (U2OS; [1]): 42% and 75% | Population Healthy Nuclei (%) (U2OS; [1]): 45% and 69% | Population Hoechst High Intensity Objects (%) (U2OS; [1]): 0% | Population Membrane Permeable-Phenotype (%) (U2OS; [1]): 31% and 42% | Population Mitochondria Different-Phenotype (%) (U2OS; [1]): 15% and 27% | Population Mitotic Cells (%) (U2OS; [1]): 57% and 24% | Population Normal (%) (U2OS; [1]): 100% | Population Pyknosed Nuclei (%) (U2OS; [1]): 16% and 18% | Population Tubulin-Different-Phenotype (%) (U2OS; [1]): 78% and 56% | Population Apoptotic (%) (U2OS; [2]): 100% and 61% | Population Healthy Nuclei (%) (U2OS; [2]): 66% and 76% | Population Hoechst High Intensity Objects (%) (U2OS; [2]): 0% | Population Membrane Permeable-Phenotype (%) (U2OS; [2]): 7% and 1% | Population Normal (%) (U2OS; [2]): 100% | Population Pyknosed Nuclei (%) (U2OS; [2]): 4% and 14% | Population Tubulin-Different-Phenotype (%) (U2OS; [2]): 92% and 81% | Population Apoptotic (%) (U2OS; [3]): 100% and 89% | Population Fragmented Nuclei (%) (U2OS; [3]): 46% and 22% | Population Healthy Nuclei (%) (U2OS; [3]): 41% and 54% | Population Hoechst High Intensity Objects (%) (U2OS; [3]): 0% | Population Membrane Permeable-Phenotype (%) (U2OS; [3]): 76% and 33% | Population Mitochondria Different-Phenotype (%) (U2OS; [3]): 70% and 40% | Population Mitotic Cells (%) (U2OS; [3]): 0% and 10% | Population Normal (%) (U2OS; [3]): 100% | Population Pyknosed Nuclei (%) (U2OS; [3]): 12% and 23% | Population Tubulin-Different-Phenotype (%) (U2OS; [3]): 88% and 47% | Population Apoptotic (%) (U2OS; [4]): 66% and 94% | Population Healthy Nuclei (%) (U2OS; [4]): 32% and 73% | Population Hoechst High Intensity Objects (%) (U2OS; [4]): 0% | Population Normal (%) (U2OS; [4]): 100% | Population Pyknosed Nuclei (%) (U2OS; [4]): 12% and 8% | Population Tubulin-Different-Phenotype (%) (U2OS; [4]): 87% and 85% | Population Apoptotic (%) (U2OS; [5]): 75% and 95% | Population Fragmented Nuclei (%) (U2OS; [5]): 57% and 39% | Population Healthy Nuclei (%) (U2OS; [5]): 34% and 30% | Population Hoechst High Intensity Objects (%) (U2OS; [5]): 0% | Population Membrane Permeable-Phenotype (%) (U2OS; [5]): 82% and 72% | Population Mitochondria Different-Phenotype (%) (U2OS; [5]): 70% | Population Normal (%) (U2OS; [5]): 100% | Population Tubulin-Different-Phenotype (%) (U2OS; [5]): 76% and 82% | Population Apoptotic (%) (U2OS; [6]): 100% and 84% | Population Fragmented Nuclei (%) (U2OS; [6]): 61% and 25% | Population Hoechst High Intensity Objects (%) (U2OS; [6]): 0% | Population Mitotic Cells (%) (U2OS; [6]): 0% and 15% | Population Normal (%) (U2OS; [6]): 100% | Population Pyknosed Nuclei (%) (U2OS; [6]): 17% and 12% | Population Tubulin-Different-Phenotype (%) (U2OS; [6]): 100% and 93%
